# Assay results reported in ChEMBL document CHEMBL4373680, “Small antibacterial molecules highly active against drug-resistant Staphylococcus aureus” (Medchemcomm, 2019).
# Assays:
# [1] = system: Staphylococcus aureus; assay: Antibiofilm activity against Staphylococcus aureus R3545 assessed as reduction in biofilm biomass at 16 to 64 ug/ml incubated for 24 hrs followed by plating on agar plate for 24 hrs by crystal violet staining assay relative to control; type: functional
# Procedure, shortened: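 Coverslip biofilms grown 24 h at 37 °C in nutrient broth with 1% glucose and 1% NaCl, then treated with compound for 24 h. PBS-washed and air-dried, stained with 0.1% w/v crystal violet for 5-10 min, washed, stain recovered in 95% ethanol, OD 522 nm read. Two experiments, mean with standard deviation.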
# [2] = system: Staphylococcus aureus; assay: Induction of membrane permeabilization in Staphylococcus aureus R3545 assessed as increase in fluorescence intensity measured upto 28 mins by propidium iodide staining based fluorescence spectroscopic technique; type: functional, organism-based
# Procedure, shortened: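 Mid-log MRSA washed in 5 mM HEPES and resuspended in 1:1 HEPES (5 mM) and glucose (5 mM). Propidium iodide added at 10 µM final. Baseline fluorescence (ex 535/em 617 nm) read 4 min, compound in water added, read to 28 min. Water control; triplicates averaged.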
smiles,measurement,setting,value
CCCCCCNC(=O)C[N+](C)(CCO)CCCCCCCCCCCC[N+](C)(CCO)CC(=O)NCCCCCC.O=C([O-])C(F)(F)F.O=C([O-])C(F)(F)F (configuration not stated),inhibition (INH),[1],80%
same,Activity,[2],Dose-dependent effect
